In PubChem BioAssay:
Records with an inconclusive call do not appear.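 Rule for the calls, unless noted: active = inhibition over a set limit, the all-compound mean plus 3 SD, in both replicate runs; inconclusive = over that limit in just one replicate run; inactive = at or under that limit in both runs.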

Assays:
[1] = OD615 S. cerevisiae growth inhibition, permissive medium, pilot counter-assay, permissive growth control for S. cerevisiae lifespan shortening project (AID 705;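 active = growth inhibition above 25% in both replicates, a cutoff set 3 SD above the mean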); settings: OD615, 24 h, at 10 µM, stronger effect = higher value
Procedure, shortened: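 System: engineered DeaD yeast; Medium: permissive raffinose/galactose medium; Compound dosing: 10 µM single dose, 0.25% DMSO; Incubation: 4 h cell pre-growth, 24 h exposure at 30 °C; Technique: OD at 615 nm; Evaluation: growth inhibition from lowered OD615 after 24 h.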

[2] = Restrictive medium S. cerevisiae growth inhibition, OD615, pilot screen of yeast lifespan reduction project, restrictive growth control (AID 706;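 active = growth inhibition above a set limit, 3 SD over mean compound inhibition, in both replicates, cut at about 43% in these data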;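 note: modified DeaD lifespan yeast strain shifted to restrictive glucose medium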); settings: OD615, 48 h, at 10 µM, stronger effect = higher value
Procedure, shortened: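 Material: modified S. cerevisiae; buffer or medium: CSMM-D glucose medium; doses: one concentration, 10 µM final, 0.25% DMSO; incubation: 48 h compound exposure at 30 °C; detection: optical density at 615 nm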

[3] = viability gain of MRP-1-high H69AR cells under doxorubicin, pilot screen, MRP-1 activator project, CellTiter-Glo, duplicate (AID 807;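 active = viability increase at or above a cutoff of the median across tested compounds plus 3 SD, cut at about 8.5% in these data, passing the limit was not always enough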;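 note: compound pretreatment 18-22 h then 72 h combined with doxorubicin; 0% = doxorubicin alone and 100% = vehicle without doxorubicin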); settings: H69AR viability with doxorubicin, CellTiter-Glo luminescence; at 10 µM; stronger effect = higher value
[4] = growth suppression of beta-catenin knockout HCT116, pilot screen, human colon tumor cells (AID 823;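 active = cell viability at or below a set limit in both duplicate runs, the limit being the all-compound median minus 4 SD, cut at about 23% in these data, passing the limit was not always enough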;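 note: 0% = wells killed by 20 µM Hyamine and 100% = untreated DMSO cell wells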); settings: CellTiter-Glo, 60 h, at 10 µM, stronger effect = lower value
[5] = growth suppression of PTEN-deleted HCT116, pilot screen, cell-based, HCT116 clonal line, CellTiter-Glo (AID 824;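 active = viability at or below 27.92% in each of two runs, the all-compound median minus 4 SD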;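 note: 0% = 20 µM Hyamine control and 100% = vehicle cell control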); settings: 60 h, at 10 µM, stronger effect = lower value
[6] = inhibitors of the yeast RAM network, pilot screen, dse1pr::URA3 reporter, 5-FOA selection (AID 869);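 note: 0% = DMSO wells with no growth and 100% = 10 µM 1-NA-PP1 with full growth; RAM network block rescues cells from 5-FOA so hits raise OD615 growth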; settings: S. cerevisiae dse1pr::URA3 5-FOA growth, OD615, 2 d; at 10 µM; stronger effect = higher value; strain carries analog-sensitive mutant Cbk1 kinase
[7] = RAM signaling pathway blockade in yeast – S. cerevisiae, Pdr1DBD-CYC8 efflux-inhibited sensitized strain, primary screen (AID 1298;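 active = RAM network inhibition above 8.4% in each of two replicates, 3 SD over the compound average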;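 note: 0% = DMSO untreated cells without growth and 100% = 10 µM 1-NA-PP1 full growth; higher means more yeast growth rescued from 5-FOA killing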); settings: S. cerevisiae cbk1-as DSE1-URA3 strain, 5-FOA growth OD615, 2 d; at 50 µM; stronger effect = higher value

O=C(NCCN1CCCCCC1)C1CCC(CNS(=O)(=O)c2cccc3cccnc23)CC1 (stereo not drawn)
inactive: growth inhibition [1] -8.39% | growth inhibition [2] -3.45% | viability increase [3] -3.58% | viability [4] 90.7% | viability [5] 93.8% | inhibition [6] 1.59% | RAM network inhibition [7] 10%

Cn1c(Cn2c(=O)sc3ccccc32)nnc1SCc1cccnc1
inactive: growth inhibition [1] -3.75% | growth inhibition [2] 2.86% | viability increase [3] -1.44% | viability [4] 96.6% | viability [5] 97.1% | inhibition [6] 1.83% | RAM network inhibition [7] 5.33%

CCc1ccc(N2CCN(C(=O)c3ccc(OC)c(OC)c3)CC2)cc1
inactive: growth inhibition [1] -15.2% | growth inhibition [2] -8.32% | viability increase [3] 2.36% | viability [4] 57.3% | viability [5] 79% | inhibition [6] 0.975% | RAM network inhibition [7] 2.51%

O=C(CCNS(=O)(=O)c1cccc2nsnc12)NCCc1ccccc1
inactive: growth inhibition [1] 3.27% | growth inhibition [2] -1.99% | viability increase [3] -1.34% | viability [4] 105% | viability [5] 97.6% | inhibition [6] 0.11% | RAM network inhibition [7] 1.2%

COc1cccc(C2CC(c3ccccc3OC)n3nc(N)nc3N2)c1 (stereo not drawn)
inactive: growth inhibition [1] -0.495% | growth inhibition [2] 6.87% | viability increase [3] -1.09% | viability [4] 98.1% | viability [5] 95.2% | inhibition [6] 1.06% | RAM network inhibition [7] 1.98%

CCCCN(C)CCC(=O)Nc1ccc(OC)cc1OC
inactive: growth inhibition [1] -0.81% | growth inhibition [2] -1.21% | viability increase [3] -3.73% | viability [4] 88.5% | viability [5] 86.4% | inhibition [6] 2.29% | RAM network inhibition [7] -1.48%

CCOCCCNC(=O)C(c1ccc(Cl)cc1)N1CCN(C(=O)c2ccco2)CC1 (stereo not drawn)
inactive: growth inhibition [1] -19.4% | growth inhibition [2] -17.1% | viability increase [3] -2.12% | viability [4] 101% | viability [5] 96.2% | inhibition [6] 2.34% | RAM network inhibition [7] 5.86%

CCOC(=O)CNC(=O)Cn1cnc2sc(C)c(S(=O)(=O)N3CCC(C)CC3)c2c1=O
inactive: growth inhibition [1] -5.06% | growth inhibition [2] -1.62% | viability increase [3] -2.55% | viability [4] 94% | viability [5] 93.6% | inhibition [6] 0.32% | RAM network inhibition [7] 4.1%

O=C(Cn1nnc(-c2ccccc2F)n1)NCCc1ccccc1
inactive: growth inhibition [1] -13.3% | growth inhibition [2] -7.54% | viability increase [3] -0.89% | viability [4] 97.4% | viability [5] 94% | inhibition [6] 1.33% | RAM network inhibition [7] 0.36%

CC(=O)Nc1nnc(SCc2cccc(F)c2)s1
inactive: growth inhibition [1] -1.17% | growth inhibition [2] -1.06% | viability increase [3] -0.12% | viability [4] 108% | viability [5] 104% | inhibition [6] 1.99% | RAM network inhibition [7] 4.84%

O=C(c1ccc2snnc2c1)N1CCCC1
inactive: growth inhibition [1] -11.3% | growth inhibition [2] -4.86% | viability increase [3] -0.66% | viability [4] 99.7% | viability [5] 94.2% | inhibition [6] 1.14% | RAM network inhibition [7] 4.99%

Cn1c(=O)c2c(nc(CN3CCN(C(=O)c4ccco4)CC3)n2Cc2ccccc2F)n(C)c1=O
inactive: growth inhibition [1] -1.06% | growth inhibition [2] -6.51% | viability increase [3] -4.26% | viability [4] 101% | viability [5] 89.8% | inhibition [6] 2.1% | RAM network inhibition [7] 3.22%

Cc1ccc(C2/C(=C(/O)c3ccc(Br)cc3)C(=O)C(=O)N2Cc2ccco2)o1 (stereo not drawn)
inactive: growth inhibition [1] -16.2% | growth inhibition [2] 7.88% | viability increase [3] -6.07% | viability [4] 55% | viability [5] 65% | inhibition [6] 0.82% | RAM network inhibition [7] -1.74%

COc1ccc(N2CCN(c3cc(C)c4ccc(O)cc4n3)CC2)cc1
inactive: growth inhibition [1] 3.12% | growth inhibition [2] 10.5% | viability increase [3] -2.1% | viability [4] 75.7% | viability [5] 79.8% | inhibition [6] 0.39% | RAM network inhibition [7] 6.62%

CC1CC(C)CN(C(=O)CSc2nnc(-c3ccc(Cl)cc3)o2)C1 (stereo not drawn)
inactive: growth inhibition [1] -0.98% | growth inhibition [2] -3.64% | viability increase [3] 1.73% | viability [4] 94.1% | viability [5] 89.2% | inhibition [6] 1.4% | RAM network inhibition [7] 7.35%

CCCc1nc(C)c(-c2ccc(OC)c(OC)c2)c(=O)[nH]1
inactive: growth inhibition [1] -17.9% | growth inhibition [2] -15.2% | viability increase [3] -0.18% | viability [4] 101% | viability [5] 95.3% | inhibition [6] 2.53% | RAM network inhibition [7] 0.84%

Cn1c(Cn2c(=O)sc3ccccc32)nnc1SCC(N)=O
inactive: growth inhibition [1] -17.4% | growth inhibition [2] -3.94% | viability increase [3] 0.08% | viability [4] 110% | viability [5] 88% | inhibition [6] 1.82% | RAM network inhibition [7] 3.26%

O=C(c1cc2nc(-c3ccco3)cc(C(F)(F)F)n2n1)N1CCCCCC1
inactive: growth inhibition [1] -9.02% | growth inhibition [2] -9.3% | viability increase [3] -3.73% | viability [4] 86.3% | viability [5] 83.7% | inhibition [6] 0.805% | RAM network inhibition [7] 3.38%

Cc1cc2cc(CCNC(=O)CC(C)(C)C)c(=O)[nH]c2cc1C
inactive: growth inhibition [1] -11.3% | growth inhibition [2] -21% | viability increase [3] -0.18% | viability [4] 101% | viability [5] 98.7% | inhibition [6] 2.57% | RAM network inhibition [7] 5.74%

Cc1ccc(C)c2[nH]c(=O)c(CCNC(=O)CC(C)C)cc12
inactive: growth inhibition [1] -2.83% | growth inhibition [2] -10.7% | viability increase [3] -1.74% | viability [4] 103% | viability [5] 108% | inhibition [6] 1.75% | RAM network inhibition [7] 8.88%

c1ccc(Cn2ncc3c(N4CCCCC4)ncnc32)cc1
inactive: growth inhibition [1] -0.96% | growth inhibition [2] 8.13% | viability increase [3] -0.97% | viability [4] 96.2% | viability [5] 95.4% | inhibition [6] 0.01% | RAM network inhibition [7] 3.67%

COC1=C(OC)c2ccccc2C(C(=O)O)N/C1=C(/C)Nc1ccncc1 (stereo not drawn)
inactive: growth inhibition [1] -5.63% | growth inhibition [2] -2.54% | viability increase [3] -0.91% | viability [4] 94.7% | viability [5] 91.5% | inhibition [6] 1.11% | RAM network inhibition [7] -1.82%

COc1ccc(C(=O)c2coc3ccc(O)c(CN(C)C)c23)cc1
inactive: growth inhibition [1] -15% | growth inhibition [2] -11.6% | viability increase [3] -2.46% | viability [4] 84.4% | viability [5] 76.1% | inhibition [6] 0.74% | RAM network inhibition [7] -1.93%

COc1cccc(-c2nc(CS(=O)CC(=O)NCc3ccccc3)c(C)o2)c1 (stereo not drawn)
inactive: growth inhibition [1] -9.55% | growth inhibition [2] -15.4% | viability increase [3] 1.16% | viability [4] 99.5% | viability [5] 96.2% | inhibition [6] 1.11% | RAM network inhibition [7] 4.44%
